Data taken from ChEMBL document CHEMBL1629616 (Antimicrob Agents Chemother, 2009).

Assays:
[1] = Inhibition of CYP3A using midazolam as probe; type: ADME
Procedure, shortened: (§1)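 1′-Hydroxymidazolam measured by HPLC-UV at 230 nm with desmethyldiazepam internal standard. IC50 from log concentration versus percent activity remaining.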

[2] = Inhibition of CYP3A using testosterone as probe; type: ADME
[3] = Inhibition of CYP3A using nifedipine as probe; type: ADME
Cytochrome P450 2B6 [4] = molecular target: T1, Cytochrome P450 2B6 (Homo sapiens, UniProt P20813); assay: Inhibition of CYP2B6 in human liver microsomes assessed as 8-hydroxyefavirenz 14-hydroxylation after 10 mins; type: ADME, Microsome
T1 sequence (P20813 whole entry): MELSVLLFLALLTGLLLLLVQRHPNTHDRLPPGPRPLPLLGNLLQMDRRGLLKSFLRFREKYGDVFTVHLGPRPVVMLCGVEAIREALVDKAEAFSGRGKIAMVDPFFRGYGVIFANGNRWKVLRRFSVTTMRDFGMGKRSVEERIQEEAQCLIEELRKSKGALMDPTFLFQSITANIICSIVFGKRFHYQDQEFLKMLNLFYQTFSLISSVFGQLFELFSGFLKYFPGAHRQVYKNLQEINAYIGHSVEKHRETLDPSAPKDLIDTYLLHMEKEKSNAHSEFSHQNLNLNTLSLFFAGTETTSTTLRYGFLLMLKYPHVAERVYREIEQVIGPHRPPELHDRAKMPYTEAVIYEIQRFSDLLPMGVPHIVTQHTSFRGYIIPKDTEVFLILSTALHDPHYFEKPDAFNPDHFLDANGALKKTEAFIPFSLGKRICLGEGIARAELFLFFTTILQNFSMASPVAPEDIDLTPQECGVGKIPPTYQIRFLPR

CYP2C8 = molecular target: T2, CYP2C8 (Homo sapiens, UniProt P10632); assay: Inhibition of CYP2C8 in human liver microsomes assessed as amodiquine N-deethylation at 100 uM after 15 mins; type: ADME, Microsome; settings: probe amodiquine (N-deethylation)
T2 sequence (P10632 whole entry): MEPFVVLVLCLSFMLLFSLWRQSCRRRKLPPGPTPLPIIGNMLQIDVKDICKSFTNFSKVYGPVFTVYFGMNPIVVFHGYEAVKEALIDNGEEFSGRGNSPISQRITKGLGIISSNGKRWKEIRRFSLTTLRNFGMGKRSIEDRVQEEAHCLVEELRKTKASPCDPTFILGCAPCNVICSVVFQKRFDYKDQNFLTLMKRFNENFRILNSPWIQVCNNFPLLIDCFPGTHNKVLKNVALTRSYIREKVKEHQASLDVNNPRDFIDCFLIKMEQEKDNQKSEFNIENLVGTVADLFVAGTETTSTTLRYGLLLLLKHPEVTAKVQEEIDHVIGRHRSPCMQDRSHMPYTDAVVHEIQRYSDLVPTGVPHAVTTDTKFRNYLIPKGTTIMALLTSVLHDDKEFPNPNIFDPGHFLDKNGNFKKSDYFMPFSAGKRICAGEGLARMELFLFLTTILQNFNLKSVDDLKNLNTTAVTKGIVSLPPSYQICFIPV

CYP2D6 = CYP2D6 (Homo sapiens, UniProt P10635); assay: Inhibition of CYP2D6 in human liver microsomes assessed as dextromethorphan O-demethylation at 100 uM after 30 mins; type: ADME, Microsome; settings: probe dextromethorphan (O-demethylation)
CYP2D6, sequence (P10635 whole entry): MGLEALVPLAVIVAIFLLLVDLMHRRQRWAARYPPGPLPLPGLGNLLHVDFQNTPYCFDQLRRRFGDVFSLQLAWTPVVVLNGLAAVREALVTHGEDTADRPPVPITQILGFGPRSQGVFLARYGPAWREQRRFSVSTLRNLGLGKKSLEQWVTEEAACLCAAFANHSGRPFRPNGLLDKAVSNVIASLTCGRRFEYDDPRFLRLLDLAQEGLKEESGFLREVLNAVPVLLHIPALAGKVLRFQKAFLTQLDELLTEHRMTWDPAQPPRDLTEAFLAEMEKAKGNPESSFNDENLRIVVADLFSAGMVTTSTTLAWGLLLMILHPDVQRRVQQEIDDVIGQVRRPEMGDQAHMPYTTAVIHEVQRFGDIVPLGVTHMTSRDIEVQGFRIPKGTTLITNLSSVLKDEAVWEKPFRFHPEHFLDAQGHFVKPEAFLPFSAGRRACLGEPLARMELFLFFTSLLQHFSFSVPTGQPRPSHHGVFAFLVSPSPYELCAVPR

Cytochrome P450 2B6 [5] = molecular target: T1, Cytochrome P450 2B6; assay: Inhibition of CYP2B6 in human liver microsomes assessed as bupropion 4-hydroxylation after 15 mins by Dixon plot analysis; type: ADME, Microsome
Cytochrome P450 2B6 [6] = molecular target: T1, Cytochrome P450 2B6; assay: Inhibition of CYP2B6 in human liver microsomes using bupropion as probe after 15 mins
Cytochrome P450 2B6 [7] = molecular target: T1, Cytochrome P450 2B6; assay: Inhibition of CYP2B6 in human liver microsomes assessed as bupropion 4-hydroxylation after 15 mins
Cytochrome P450 2B6 [8] = molecular target: T1, Cytochrome P450 2B6; assay: Inhibition of CYP2B6 in human liver microsomes assessed as efavirenz 8-hydroxylation at 10 uM after 60 mins; type: ADME, Microsome; settings: 1 h
CYP1A2 = molecular target: T3, CYP1A2 (Homo sapiens, UniProt P05177); assay: Inhibition of CYP1A2 in human liver microsomes assessed as phenacetin O-deethylation at 100 uM after 30 mins; type: ADME, Microsome; settings: probe phenacetin (O-deethylation)
T3 sequence (P05177 whole entry): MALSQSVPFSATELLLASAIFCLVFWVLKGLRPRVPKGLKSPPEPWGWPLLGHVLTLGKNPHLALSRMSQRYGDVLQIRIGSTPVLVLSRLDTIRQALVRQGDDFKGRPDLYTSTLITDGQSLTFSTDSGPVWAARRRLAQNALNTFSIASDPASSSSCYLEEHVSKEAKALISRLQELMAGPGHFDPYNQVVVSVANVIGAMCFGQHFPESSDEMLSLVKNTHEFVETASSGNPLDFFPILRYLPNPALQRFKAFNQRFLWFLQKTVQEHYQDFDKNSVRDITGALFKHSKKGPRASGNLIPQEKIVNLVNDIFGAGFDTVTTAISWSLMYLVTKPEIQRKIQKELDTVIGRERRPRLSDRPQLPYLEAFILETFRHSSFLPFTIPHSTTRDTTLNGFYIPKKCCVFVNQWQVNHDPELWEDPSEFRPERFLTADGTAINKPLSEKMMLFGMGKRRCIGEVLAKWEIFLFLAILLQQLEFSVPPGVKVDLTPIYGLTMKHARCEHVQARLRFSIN

Cytochrome P450 2B6 [9] = molecular target: T1, Cytochrome P450 2B6; assay: Inhibition of CYP2B6 in human liver microsomes assessed as efavirenz 8-hydroxylation after 10 mins; type: ADME, Microsome
Procedure, shortened: (§2)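 Ethyl acetate extraction under alkaline pH; 8-hydroxyefavirenz measured by HPLC-UV at 245 nm with ritonavir internal standard. IC50 from log concentration versus percent activity remaining.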

Cytochrome P450 2B6 [10] = molecular target: T1, Cytochrome P450 2B6; assay: Inhibition of CYP2B6 in human liver microsomes using efavirenz as probe after 10 mins; type: ADME, Microsome; procedure, shortened: as §2
[11] = Inhibition of CYP3A using felodipine as probe; type: ADME
Cytochrome P450 2B6 [12] = molecular target: T1, Cytochrome P450 2B6; assay: Inhibition of CYP2B6 in human liver microsomes assessed as efavirenz 8-hydroxylation after 10 mins by Dixon plot analysis; type: ADME, Microsome
Procedure, shortened: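 8-Hydroxyefavirenz measured by HPLC-UV. Ki from nonlinear regression to competitive, noncompetitive and uncompetitive models, chosen using Dixon plots.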

Cytochrome P450 2B6 [13] = molecular target: T1, Cytochrome P450 2B6; assay: Inhibition of human CYP2B6 expressed in baculovirus assessed as voriconazole N-oxide formation; type: ADME
CYP3A = CYP3A (Homo sapiens, UniProt P08684+P20815+P24462+Q9HB55); assay: Inhibition of CYP3A in human liver microsomes assessed as midazolam 1'- hydroxylation after 5 mins; type: ADME, Microsome; settings: probe midazolam (1'-hydroxylation); procedure, shortened: as §1
Cytochrome P450 2B6 [14] = molecular target: T1, Cytochrome P450 2B6; assay: Inhibition of CYP2B6 in human liver microsomes at 10 uM preincubated for 5 to 30 mins; type: ADME, Microsome
Procedure, shortened: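 Efavirenz (final 100 μM) then added and incubated 10 min with cofactors. Activity compared with 0-min controls lacking inhibitor and NADPH.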

Cytochrome P450 2B6 [15] = molecular target: T1, Cytochrome P450 2B6; assay: Inhibition of CYP2B6 in human liver microsomes using 8-hydroxyefavirenz as probe after 10 mins; type: ADME, Microsome
Cytochrome P450 2B6 [16] = molecular target: T1, Cytochrome P450 2B6; assay: Inhibition of CYP2B6 in human liver microsomes assessed as metabolite formation at 10 uM preincubated for 60 mins; type: ADME, Microsome
CYP2A6 = molecular target: T4, CYP2A6 (Homo sapiens, UniProt P11509); assay: Inhibition of CYP2A6 in human liver microsomes assessed as coumarin 7-hydroxylation at 100 uM after 15 mins; type: ADME, Microsome; settings: probe coumarin (7-hydroxylation)
T4 sequence (P11509 whole entry): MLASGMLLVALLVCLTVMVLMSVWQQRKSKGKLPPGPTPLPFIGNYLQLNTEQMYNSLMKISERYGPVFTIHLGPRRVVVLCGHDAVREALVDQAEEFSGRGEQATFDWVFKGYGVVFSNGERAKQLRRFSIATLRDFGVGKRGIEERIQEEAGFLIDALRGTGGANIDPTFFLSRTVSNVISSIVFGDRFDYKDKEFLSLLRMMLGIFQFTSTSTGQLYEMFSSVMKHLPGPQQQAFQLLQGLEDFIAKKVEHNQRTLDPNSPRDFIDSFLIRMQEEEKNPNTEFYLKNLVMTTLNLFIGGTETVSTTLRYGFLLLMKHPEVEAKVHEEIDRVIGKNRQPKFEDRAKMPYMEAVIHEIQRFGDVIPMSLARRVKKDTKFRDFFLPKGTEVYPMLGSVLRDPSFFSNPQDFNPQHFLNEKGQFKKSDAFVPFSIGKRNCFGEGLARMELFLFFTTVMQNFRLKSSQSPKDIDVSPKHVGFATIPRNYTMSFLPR

C[C@@H](c1ncncc1F)[C@](O)(Cn1cncn1)c1ccc(F)cc1F [VORICONAZOLE]
IC50 [1]: 10.5 µM
IC50 [2]: 54 µM
IC50 [3]: 10.5 µM
IC50 (Cytochrome P450 2B6 [4]): 0.79 µM
inhibition at 0.25 h, 100 µM (CYP2C8): < 25%
inhibition at 0.5 h, 100 µM (CYP2D6): < 25%
Ki (Cytochrome P450 2B6 [5]): 0.34 µM
IC50 (Cytochrome P450 2B6 [6]): 1.19 µM
IC50 (Cytochrome P450 2B6 [7]): 1.19 µM
inhibition (INH) (Cytochrome P450 2B6 [8]): Not Active
inhibition at 0.5 h, 100 µM (CYP1A2): < 25%
IC50 (Cytochrome P450 2B6 [9]): 1.71 µM
IC50 (Cytochrome P450 2B6 [10]): 1.71 µM
IC50 [11]: 50 µM
Ki (Cytochrome P450 2B6 [12]): 0.4 µM
IC50 (Cytochrome P450 2B6 [13]): 12.2 µM
IC50 at 5 min (CYP3A): 2.9 µM
inhibition (INH) (Cytochrome P450 2B6 [14]): Not Active
IC50 (Cytochrome P450 2B6 [15]): 0.79 µM
inhibition (INH) (Cytochrome P450 2B6 [16]): Active
inhibition at 0.25 h, 100 µM (CYP2A6): < 25%
